Legend:
[1] = biological target: Vascular endothelial growth factor receptor 1 (Homo sapiens) (UniProt P17948); experiment: Inhibition of recombinant human N-terminal GST-tagged FLT1 (784 to end residues) expressed in baculovirus infected Sf9 insect cells assessed as enzyme activity incubated for 15 mins by [gamma-33]ATP based scintillation counting method relative to control; parameters: scale not given: the % may be the effect or the level left
[2] = biological target: T1, Serine/threonine-protein kinase Sgk1 (Homo sapiens) (UniProt O00141); experiment: Inhibition of recombinant human N-terminal GST-tagged SGK1 (60 to end residues) expressed in baculovirus infected Sf9 insect cells assessed as enzyme activity incubated for 15 mins by [gamma-33]ATP based scintillation counting method relative to control; parameters: scale not given: the % may be the effect or the level left
T1 sequence (whole entry): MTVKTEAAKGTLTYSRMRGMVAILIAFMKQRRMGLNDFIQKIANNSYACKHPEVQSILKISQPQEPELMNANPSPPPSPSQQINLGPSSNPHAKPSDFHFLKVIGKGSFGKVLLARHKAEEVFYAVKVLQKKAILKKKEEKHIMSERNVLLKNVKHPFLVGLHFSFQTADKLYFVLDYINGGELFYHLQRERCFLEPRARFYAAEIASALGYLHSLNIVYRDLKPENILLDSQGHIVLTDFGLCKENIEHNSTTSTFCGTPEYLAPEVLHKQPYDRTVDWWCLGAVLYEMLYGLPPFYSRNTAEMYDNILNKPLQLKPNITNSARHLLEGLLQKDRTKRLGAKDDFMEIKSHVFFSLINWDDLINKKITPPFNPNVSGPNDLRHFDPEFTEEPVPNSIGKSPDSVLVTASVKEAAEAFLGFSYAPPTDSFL

MCF7 [3] = experiment: Antiproliferative activity against human MCF7 cells assessed as reduction in cell growth incubated for 72 hrs by MTT assay; type: functional, cell-based; details: MCF7, 72 h
In short: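 MTT assay on MCF-7, A2780, HT29 and normal MRC5 fibroblast lines (ATCC) grown in DMEM with 10% FBS. Cells exposed to compounds for 72 h, then reduced MTT read at 570 nm.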

[4] = Selectivity index, ratio of IC50 for cytotoxicity against human MRC5 cells to IC50 for antiproliferative activity against human MCF7 cells; details: MRC5 cells versus MCF7 cells
[5] = Selectivity index, ratio of IC50 for cytotoxicity against human MRC5 cells to IC50 for antiproliferative activity against human A2780 cells; details: MRC5 cells versus A2780 cells
MCF7 [6] = experiment: Cell cycle arrest in human MCF7 cells assessed as subG1 accumulation at 1 uM incubated for 24 hrs by propidium iodide based flow cytometry (reference value: 0.6 to 3 %); type: functional
MCF7 [7] = experiment: Cell cycle arrest in human MCF7 cells assessed as subG1 accumulation at 5 uM incubated for 24 hrs by propidium iodide based flow cytometry (reference value: 0.6 to 3 %); type: functional
MCF7 [8] = experiment: Cell cycle arrest in human MCF7 cells assessed as subG1 accumulation at 10 uM incubated for 24 hrs by propidium iodide based flow cytometry (reference value: 0.6 to 3 %); type: functional
MCF7 [9] = experiment: Cell cycle arrest in human MCF7 cells assessed as G1 accumulation at 1 uM incubated for 24 hrs by propidium iodide based flow cytometry (reference value: 49.6 to 55.1 %); type: functional
MCF7 [10] = experiment: Cell cycle arrest in human MCF7 cells assessed as G1 accumulation at 5 uM incubated for 24 hrs by propidium iodide based flow cytometry (reference value: 49.6 to 55.1 %); type: functional
MCF7 [11] = experiment: Cell cycle arrest in human MCF7 cells assessed as G1 accumulation at 10 uM incubated for 24 hrs by propidium iodide based flow cytometry (reference value: 49.6 to 55.1 %); type: functional
MCF7 [12] = experiment: Cell cycle arrest in human MCF7 cells assessed as S phase accumulation at 1 uM incubated for 24 hrs by propidium iodide based flow cytometry (reference value: 17.3 to 28.5 %); type: functional
MCF7 [13] = experiment: Cell cycle arrest in human MCF7 cells assessed as S phase accumulation at 5 uM incubated for 24 hrs by propidium iodide based flow cytometry (reference value: 17.3 to 28.5 %); type: functional
MCF7 [14] = experiment: Cell cycle arrest in human MCF7 cells assessed as S phase accumulation at 10 uM incubated for 24 hrs by propidium iodide based flow cytometry (reference value: 17.3 to 28.5 %); type: functional
MCF7 [15] = experiment: Cell cycle arrest in human MCF7 cells assessed as G2/M phase accumulation at 1 uM incubated for 24 hrs by propidium iodide based flow cytometry (reference value: 17.2 to 26.8 %); type: functional
MCF7 [16] = experiment: Cell cycle arrest in human MCF7 cells assessed as G2/M phase accumulation at 5 uM incubated for 24 hrs by propidium iodide based flow cytometry (reference value: 17.2 to 26.8 %); type: functional
MCF7 [17] = experiment: Induction of apoptosis in human MCF7 cells assessed as viable cells at 1 uM incubated for 24 hrs by annexin V FITC and propidium iodide staining based flow cytometry (reference value: 76 to 95.9 %); type: functional; details: MCF7, 24 h, read-out: Activity
MCF7 [18] = experiment: Induction of apoptosis in human MCF7 cells assessed as viable cells at 5 uM incubated for 24 hrs by annexin V FITC and propidium iodide staining based flow cytometry (reference value: 76 to 95.9 %); type: functional; details: MCF7, 24 h, read-out: Activity
MCF7 [19] = experiment: Induction of apoptosis in human MCF7 cells assessed as viable cells at 10 uM incubated for 24 hrs by annexin V FITC and propidium iodide staining based flow cytometry (reference value: 76 to 95.9 %); type: functional; details: MCF7, 24 h, read-out: Activity
MCF7 [20] = experiment: Induction of apoptosis in human MCF7 cells assessed as early apoptotic cells at 1 uM incubated for 24 hrs by annexin V FITC and propidium iodide staining based flow cytometry (reference value: 0 to 9 %); type: functional
MCF7 [21] = experiment: Induction of apoptosis in human MCF7 cells assessed as early apoptotic cells at 5 uM incubated for 24 hrs by annexin V FITC and propidium iodide staining based flow cytometry (reference value: 0 to 9 %); type: functional
MCF7 [22] = experiment: Induction of apoptosis in human MCF7 cells assessed as early apoptotic cells at 10 uM incubated for 24 hrs by annexin V FITC and propidium iodide staining based flow cytometry (reference value: 0 to 9 %); type: functional
MCF7 [23] = experiment: Induction of apoptosis in human MCF7 cells assessed as late apoptotic cells at 1 uM incubated for 24 hrs by annexin V FITC and propidium iodide staining based flow cytometry (reference value: 0 to 2.5 %); type: functional
MCF7 [24] = experiment: Induction of apoptosis in human MCF7 cells assessed as late apoptotic cells at 5 uM incubated for 24 hrs by annexin V FITC and propidium iodide staining based flow cytometry (reference value: 0 to 2.5 %); type: functional
MCF7 [25] = experiment: Induction of apoptosis in human MCF7 cells assessed as late apoptotic cells at 10 uM incubated for 24 hrs by annexin V FITC and propidium iodide staining based flow cytometry (reference value: 0 to 2.5 %); type: functional
MCF7 [26] = experiment: Induction of apoptosis in human MCF7 cells assessed as necrotic cells at 1 uM incubated for 24 hrs by annexin V FITC and propidium iodide staining based flow cytometry (reference value: 4.1 to […]); type: functional
MCF7 [27] = experiment: Induction of apoptosis in human MCF7 cells assessed as necrotic cells at 5 uM incubated for 24 hrs by annexin V FITC and propidium iodide staining based flow cytometry (reference value: 4.1 to […]); type: functional
MCF7 [28] = experiment: Induction of apoptosis in human MCF7 cells assessed as necrotic cells at 10 uM incubated for 24 hrs by annexin V FITC and propidium iodide staining based flow cytometry (reference value: 4.1 to […]); type: functional

Vascular endothelial growth factor receptor 1 (Homo sapiens), sequence (P17948 whole entry): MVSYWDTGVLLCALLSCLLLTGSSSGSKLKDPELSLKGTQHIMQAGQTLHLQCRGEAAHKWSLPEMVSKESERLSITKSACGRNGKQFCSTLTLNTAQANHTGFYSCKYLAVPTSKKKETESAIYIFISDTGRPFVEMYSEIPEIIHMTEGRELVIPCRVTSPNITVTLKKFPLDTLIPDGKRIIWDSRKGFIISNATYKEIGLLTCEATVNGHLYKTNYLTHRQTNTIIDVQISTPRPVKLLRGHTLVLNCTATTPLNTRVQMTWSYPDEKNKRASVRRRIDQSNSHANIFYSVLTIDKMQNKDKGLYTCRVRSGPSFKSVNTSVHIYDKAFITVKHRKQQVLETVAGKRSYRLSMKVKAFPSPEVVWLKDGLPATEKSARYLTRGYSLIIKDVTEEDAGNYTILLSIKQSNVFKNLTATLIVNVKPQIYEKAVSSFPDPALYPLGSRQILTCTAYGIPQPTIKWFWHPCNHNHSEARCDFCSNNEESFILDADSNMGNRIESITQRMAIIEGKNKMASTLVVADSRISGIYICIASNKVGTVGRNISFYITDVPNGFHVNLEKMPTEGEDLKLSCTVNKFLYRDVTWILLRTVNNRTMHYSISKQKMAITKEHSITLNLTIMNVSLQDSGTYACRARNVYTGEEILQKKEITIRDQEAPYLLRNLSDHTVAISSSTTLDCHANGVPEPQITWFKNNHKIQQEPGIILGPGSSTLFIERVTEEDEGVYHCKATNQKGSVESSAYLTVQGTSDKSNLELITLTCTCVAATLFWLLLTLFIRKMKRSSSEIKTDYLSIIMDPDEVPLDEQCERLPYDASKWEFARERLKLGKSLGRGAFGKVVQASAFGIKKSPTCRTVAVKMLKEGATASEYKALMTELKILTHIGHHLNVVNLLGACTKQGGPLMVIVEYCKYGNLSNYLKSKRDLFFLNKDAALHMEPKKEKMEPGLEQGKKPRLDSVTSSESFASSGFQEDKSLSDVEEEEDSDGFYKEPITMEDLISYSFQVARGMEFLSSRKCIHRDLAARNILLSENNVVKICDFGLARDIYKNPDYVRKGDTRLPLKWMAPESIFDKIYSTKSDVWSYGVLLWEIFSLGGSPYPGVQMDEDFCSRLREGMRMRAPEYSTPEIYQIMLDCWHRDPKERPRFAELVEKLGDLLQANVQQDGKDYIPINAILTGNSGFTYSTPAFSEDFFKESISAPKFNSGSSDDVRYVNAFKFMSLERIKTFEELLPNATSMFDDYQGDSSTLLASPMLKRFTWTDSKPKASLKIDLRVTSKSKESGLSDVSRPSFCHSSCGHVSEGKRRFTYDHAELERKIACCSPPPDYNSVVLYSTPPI

Activity [1]	Activity [2]	IC50 (MCF7 [3])	SMILES	selectivity ratio [4]	selectivity ratio [5]	Activity (MCF7 [6])	Activity (MCF7 [7])	Activity (MCF7 [8])	Activity (MCF7 [9])	Activity (MCF7 [10])	Activity (MCF7 [11])	Activity (MCF7 [12])	Activity (MCF7 [13])	Activity (MCF7 [14])	Activity (MCF7 [15])	Activity (MCF7 [16])	viability at 1 µM (MCF7 [17])	viability at 5 µM (MCF7 [18])	viability at 10 µM (MCF7 [19])	Activity (MCF7 [20])	other results
-10%	3%	–	Cc1ccc(NC(=O)c2ccc(CN3CCN(C)CC3)cc2)cc1Nc1nccc(-c2cccnc2)n1	–	–	–	–	–	–	–	–	–	–	–	–	–	–	–	–	–	–
1%	7%	100 nM	CC(C)C/C=N/c1c(C#N)c2n(c1C(=O)Nc1ccc(Br)cc1)CCC2	39 to 258	39 to 258	1%	0.9%	0.7%	30.8%	30.2%	29.6%	55.6%	55.1%	55.2%	12.4%	14.4%	55.4%	58.9%	57.6%	13.3%	Activity (MCF7 [21]): 16.5%; Activity (MCF7 [22]): 15.6%; Activity (MCF7 [23]): 10.5%; Activity (MCF7 [24]): 11.2%; Activity (MCF7 [25]): 12.2%; Activity (MCF7 [26]): 20.8%; Activity (MCF7 [27]): 13.4%; Activity (MCF7 [28]): 14.7%
18%	-14%	570 nM	CC/C=N/c1c(C#N)c2n(c1C(=O)Nc1ccccc1)CCC2	–	–	–	–	–	–	–	–	–	–	–	–	–	–	–	–	–	–
32%	8%	160 nM	CCC1SCC(=O)N1c1c(C#N)c2n(c1C(=O)Nc1ccccc1)CCC2 (stereo unspecified)	3 to 15	3 to 15	2.4%	2.4%	8.9%	56.4%	59.4%	59.1%	20.6%	17.8%	14.2%	15.6%	15.8%	80.1%	77.8%	66.6%	11.5%	Activity (MCF7 [21]): 14.3%; Activity (MCF7 [22]): 19.5%; Activity (MCF7 [23]): 7.5%; Activity (MCF7 [24]): 6.9%; Activity (MCF7 [25]): 10.3%; Activity (MCF7 [26]): 1%; Activity (MCF7 [27]): 0.9%; Activity (MCF7 [28]): 3.7%

Reference: ChEMBL document CHEMBL4312005, “Optimization of pyrrolizine-based Schiff bases with 4-thiazolidinone motif: Design, synthesis and investigation of cytotoxicity and anti-inflammatory potency” (Eur J Med Chem, 2020)
